In article PMC10519257 (Journal of Enzyme Inhibition and Medicinal Chemistry, 2023):
Ends that are not written are not given here.

Legend:
[1] = test system: isolated uterus; settings: rat isolated uterus; cited from earlier work
[2] = test system: rat mammary gland; settings: cited from earlier work
[3] = Stability in phosphate buffer pH 7.2; format: physicochemical
In short: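 Peptides were incubated at 37 °C in phosphate buffer at pH 7.2 without serum. Remaining peptide was sampled at 1, 3, 5, 20, 24 and 48 h and measured by RP-HPLC-MS.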

[4] = Serum stability; format: in vitro ADME, human
In short: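 Test compound in water (1 mg/mL stock) diluted to 0.1 mg/mL in phosphate buffer pH 7.2, then added to serum from one 40th-week pregnant donor (oxytocinase-rich) and incubated at 37 °C with a reference peptide as internal standard. Aliquots at 1, 3, 5, 20, 24, 48 h were quenched in H2O/CH3CN (1:1) with 0.1% TFA, held 5 min at 0 °C and centrifuged.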

Molecule | contractile activity [1] | contractile activity [2] | half-life [3] | half-life ([4]; human, serum) | time after which not detectable by analytical RP-HPLC ([4]; woman serum at 40th week of pregnancy, 37 °C)
(1,6-di-alanine)-oxytocin (AYIQNAPLG; ends and bridges not checked; UniProt P01178 20-28, looked up, variant C1A C6A) [[Ala(1,6)]OT] | devoid of any contractile activity | devoid of any contractile activity | – | – | –
CC[C@H](C)[C@@H]1NC(=O)[C@H](Cc2ccc(O)cc2)NC(=O)[C@@H](N)CSSC[C@@H](C(=O)N2CCC[C@H]2C(=O)N[C@@H](CC(C)C)C(=O)NCC(N)=O)NC(=O)[C@H](CC(N)=O)NC(=O)[C@H](CCC(N)=O)NC1=O [OT, Oxytocin] | – | – | 24 h | 16 h | 48 h
(1,6-di-serine)-oxytocin (SYIQNSPLG; ends and bridges not checked; UniProt P01178 20-28, looked up, variant C1S C6S) [[Ser(1,6)]OT] | devoid of any contractile activity | devoid of any contractile activity | – | – | –
